Source: publication PMC9157599 (Materials Today Bio, 2022)
Numbered stars: 1 amine (or outer) side, 2 acyl side, 3 side chain; on linkers, the order of the positions; unused ones are H or OH. Square brackets hold non-standard residues; d marks the D form. Peptide text beside a SMILES is read from it. * marks the point of attachment. DAMPA = CN(Cc1cnc2nc(N)nc(N)c2n1)c1ccc(C(=O)*)cc1; γGlu = O=C(O)[C@H](CCC(=O)[*:2])N[*:1]

Legend:
[1] = Gelation by heating-cooling and recovery after injection; assay type: physicochemical
In short: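 Gels were formed by dissolving peptide in PBS/Na2CO3 (pH 7.4), heating 30 s (flame or 100 °C water bath), then cooling at room temperature. Samples went onto the rheometer right after gelation: 40 mm parallel plates, 500 μm gap, frequency sweep 0.1–100 rad/s at 1% strain. Gel was measured before and after injection.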

AIA mice [2] = experiment: Therapeutic effect in adjuvant-induced arthritis; assay type: in vivo, C57BL/6 mice; conditions: n = 5; for paw swelling after 4 weeks of treatment: 20 μL intra-articular, both knees, twice a week for 4 weeks; for clinical score: dynamic, up to 28 days; for skin temperature of hind paws: infrared camera, 28th day after administration
In short: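 Male C57BL/6 AIA mice (CFA s.c. in the fore underarm; IFA into both hind pads a week later; treatment after one further week) were randomised to groups of n = 5. Dosing was 20 μL intra-articular into both knees twice weekly for 4 weeks. Arthritis was scored clinically, joint diameter was measured weekly by vernier caliper, and hind-paw skin temperature was recorded by infrared camera on day 28.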

[3] = system: M1 macrophages (LPS-induced RAW264.7); experiment: Western blot of M1 markers in RAW264.7; assay type: cell-based, Mice; conditions: 100 μM, 24 h, compared to control group (LPS), n = 3
In short: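 RAW264.7 cells were polarised with […] LPS for 24 h, then treated with test compound or hydrogel (100 μM) for 24 h. Lysate protein was quantified by Bradford assay, run on 10% SDS-PAGE and transferred to PVDF. Membranes were probed overnight at 4 °C for iNOS, IL-6 and TNF-α, then secondary antibody for 120 min at room temperature. Detection was by chemiluminescence, with tubulin reference and densitometry, n = 3.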

[4] = system: RA synovial fibroblast (RA-FLS); experiment: MTT cell viability, RA-FLS; assay type: cell-based; conditions: 48 h
In short: (§1)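 Cells were seeded at 10^4 per well and exposed for 48 h to test compound or hydrogel at 200, 100, 50, 10, 5 or 0 μM. Viability was read by MTT absorbance at 490 nm.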

AIA mice [5] = experiment: Serum inflammatory cytokines in AIA mice; assay type: in vivo, C57BL/6 mice; conditions: compared to PBS group, without statistical difference, n = 3 (Figure S13)
RA-FLS [6] = experiment: Wound-healing; assay type: cell-based; conditions: 100 μM, 48 h culture then scratch, n = 6
In short: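 RA-FLS were serum-starved 12 h, mixed with hydrogels (formed from 100 μM peptide) or MTX solution (100 μM), and cultured 48 h. Monolayers were then scratched. Migration rate was calculated from healed area after a further 12 and 24 h, n = 6.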

RAW264.7 cells = experiment: Immunofluorescence staining of iNOS and CD206 on RAW264.7; assay type: cell-based, Mice; conditions: 100 μM, 24 h
In short: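 RAW264.7 cells were polarised with 1% w/v LPS-containing medium for 24 h, then exposed to test compound or hydrogel (100 μM) for another 24 h. Cells were immunostained for iNOS (M1) and CD206 (M2) and imaged by fluorescence.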

AIA mice [7] = experiment: Immunofluorescence staining of synovial tissues of AIA mice; assay type: in vivo, C57BL/6 mice; conditions: for fluorescence signal of iNOS (M1 macrophages) in synovial tissues: n = 3; for synovial pannus / neovascularization (CD31 expression): n = 3 (Fig. 6c, Figure S14)
In short: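 AIA was induced in male C57BL/6 mice with CFA s.c., followed a week later by IFA into the hind pads. Knees received 20 μL intra-articular treatment twice weekly for 4 weeks. Knee joint sections were stained overnight at 4 °C with antibodies to CD31, F4/80, CD206 or iNOS (1:300), then Alexa Fluor 488 or Cy3 secondaries (1:8000, 2 h, room temperature) and DAPI. Imaging was by fluorescence microscopy, n = 3.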

proteinase K = proteinase K (Parengyodontium album, UniProt P06873); experiment: Biostability of hydrogels exposed to proteinase K; assay type: in vitro ADME; conditions: for change of HPLC peak after addition of proteinase K: 37 °C, HPLC spectra (Fig. 1e)
Chain of proteinase K (P06873 106-384, species assumed): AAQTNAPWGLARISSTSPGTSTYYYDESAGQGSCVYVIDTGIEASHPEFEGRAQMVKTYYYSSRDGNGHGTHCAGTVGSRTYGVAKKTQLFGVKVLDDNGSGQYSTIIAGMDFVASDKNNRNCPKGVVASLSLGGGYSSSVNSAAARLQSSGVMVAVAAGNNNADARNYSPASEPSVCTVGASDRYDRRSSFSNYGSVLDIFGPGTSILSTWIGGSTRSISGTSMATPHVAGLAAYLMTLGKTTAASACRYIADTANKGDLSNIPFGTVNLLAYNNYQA
In short: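 Peptide (1 mg in 5 mL PBS) incubated at 37 °C with proteinase K (3.2 units/mL). Aliquots were taken at each time point and analysed by reverse-phase HPLC on a C18 column, eluting with MeOH and water (each with 0.05% TFA).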

RA-FLS [8] = experiment: Live/dead staining, RA-FLS; assay type: cell-based; conditions: 100 μM, 48 h, Calcein AM/PI
L929 = experiment: Live/dead staining, L929; assay type: cell-based, mouse; conditions: 100 μM, 48 h, Calcein AM/PI; MTX-loaded compared to MTX-GFFY and free MTX groups
In short: (§2)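 Cells were exposed to hydrogels or free MTX (100 μM) for 48 h, stained with Calcein AM (live) and propidium iodide (dead), and imaged by fluorescence microscopy.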

[9] = system: M1 macrophages (LPS-induced RAW264.7); experiment: RT-qPCR of M1 markers in LPS-induced RAW264.7; assay type: cell-based, Mice; conditions: 100 μM, 24 h, compared to control group (LPS), n = 3
In short: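 RAW264.7 cells were polarised to M1 with 1% w/v LPS medium for 24 h, then treated with test compound or hydrogel (100 μM) for 24 h. Total RNA was extracted with TRIzol, and iNOS, IL-6 and TNF-α mRNA were quantified by RT-qPCR.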

HUVEC = experiment: Live/dead staining, HUVEC; assay type: cell-based, human; conditions: 100 μM, 48 h, Calcein AM/PI; MTX-loaded compared to MTX-GFFY and free MTX groups
In short: as §2

AIA mice [10] = experiment: Histology and immunohistochemistry of knee joints of AIA mice; assay type: in vivo, C57BL/6 mice; conditions: day 28
In short: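 Male 8-week C57BL/6 mice received CFA (1% w/v) s.c. in the fore underarm, then the same dose of IFA into both hind pads a week later. One week on, 20 μL test hydrogel or PBS was given intra-articularly into both knees twice weekly for 4 weeks (n = 5). On day 28 knees were fixed in 4% paraformaldehyde, EDTA-decalcified 30 days, stained H&E and safranin-O/fast green, and Mankin-scored.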

mouse fibroblast (L929) = experiment: MTT cell viability, L929; assay type: cell-based; conditions: 5-200 μM, 48 h, n = 3
In short: as §1

[11] = system: human umbilical vein endothelial cell (HUVEC); experiment: MTT cell viability, HUVEC; assay type: cell-based; conditions: 5-200 μM, 48 h, n = 3
In short: as §1

RA-FLS [12] = experiment: Transwell invasion assay; assay type: cell-based; conditions: transwell with Matrigel, 100 μM, 24 h, n = 6
In short: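 RA-FLS were serum-starved 12 h and mixed with hydrogels or MTX solution (100 μM). They were seeded in the upper transwell chamber in serum-free medium with 12.5% Matrigel, with 20% FBS medium below as chemoattractant. After 24 h, invaded cells were stained with 2% crystal violet and counted microscopically, n = 6.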

[13] = hydrogel exposed to proteinase K at 37 °C, images (Figure S8)

| Compound | paw swelling after 4 weeks of treatment (AIA mice [2]) | clinical score (AIA mice [2]) | wound-healing rate at 24 h (RA-FLS [6]) [%] | expression of iNOS (M1 marker) in RAW264.7 cells (RAW264.7 cells) | fluorescence signal of iNOS (M1 macrophages) in synovial tissues (AIA mice [7]) | synovial pannus / neovascularization (CD31 expression) (AIA mice [7]) | change of HPLC peak after addition of proteinase K (proteinase K) | relative gene expression of M1 markers (IL-6, TNF-α, iNOS) [9] | synovial hyperplasia and joint structure (H&E staining) (AIA mice [10]) | RA-FLS invasion into the lower chamber (cell numbers) (RA-FLS [12]) | skin temperature of hind paws (AIA mice [2]) | also measured |
| --- | --- | --- | --- | --- | --- | --- | --- | --- | --- | --- | --- | --- |
| CN(Cc1cnc2nc(N)nc(N)c2n1)c1ccc(C(=O)N[C@@H](CCC(=O)NCC(=O)N[C@H](Cc2ccccc2)C(=O)N[C@H](Cc2ccccc2)C(=O)N[C@H](Cc2ccc(O)cc2)C(=O)O)C(=O)O)cc1 [MTX-G^DF^DF^DY] ({DAMPA-γGlu}-G[dF][dF][dY]-OH) | effectively relieved paw swelling | lowest among all groups | 40 | strongest inhibitory effect | lowest | lowest among all treatment groups | had no obvious change | all marker genes of M1 macrophages were significantly down-regulated | knee joint structure was well protected | obviously decreased | – | time until hydrogel became stable (dynamic gelation process) ([1]; 10.317 mM (1 wt%) peptide in PBS, heating-cooling process (Figure S3)): ≤ 2 min; time to return to gel after injection ([1]; rheology before and after injection (Fig. 1d)): 5 min; expression of M1 macrophage related proteins (iNOS, IL-6, TNF-α) [3]: best inhibitory effect; effect on RA-FLS proliferation at 50 μM ([4]; 50 μM): significantly inhibited RA-FLS proliferation; level of serum IL-6 (AIA mice [5]): slightly lower; level of serum TNF-α (AIA mice [5]): slightly lower; time hydrogel was stable in vitro (proteinase K; [13]): approximately 5 days; live/dead staining, RA-FLS (RA-FLS [8]): significantly enhanced the ratio of dead cells/live cells; live/dead staining, L929 (L929): less L929 and HUVEC cells were dead; live/dead staining, HUVEC (HUVEC): less L929 and HUVEC cells were dead; IL-6 expression level in synovial tissue (immunohistochemistry) (AIA mice [10]): decreased to a similar level to normal group; effect on cell proliferation / cytotoxicity, L929 (mouse fibroblast (L929)): reduced the cytotoxicity; effect on cell proliferation / cytotoxicity, HUVEC [11]: reduced the cytotoxicity |
| CN(Cc1cnc2nc(N)nc(N)c2n1)c1ccc(C(=O)N[C@@H](CCC(=O)NCC(=O)N[C@@H](Cc2ccccc2)C(=O)N[C@@H](Cc2ccccc2)C(=O)N[C@@H](Cc2ccc(O)cc2)C(=O)O)C(=O)O)cc1 [MTX-GFFY] ({DAMPA-γGlu}-GFFY-OH) | paw swelling was alleviated | – | 50 | – | significantly decreased | – | gradually decreased | – | synovial evasion was inhibited | obviously decreased | below 33 °C | effect on RA-FLS at 100 μM ([4]; 100 μM): mild effects; time after which hydrogel became flowable (proteinase K; [13]): 1 days |
| CN(Cc1cnc2nc(N)nc(N)c2n1)c1ccc(C(=O)N[C@@H](CCC(=O)O)C(=O)O)cc1 [MTX, methotrexate, reference compound] | paw swelling was alleviated | gradually decreased | 100 | significantly decreased | significantly decreased | lowest among all treatment groups | – | not obvious | synovial evasion was inhibited | inhibited approximately half | below 33 °C | wound-healing rate at 12 h (RA-FLS [6]; 12 h): 50% |
